Test results reported in ChEMBL document CHEMBL4433246, “Synthesis and Optimization of Kv7 (KCNQ) Potassium Channel Agonists: The Role of Fluorines in Potency and Selectivity” (ACS Med Chem Lett, 2019).

Experiments:
[1] = molecular target: Voltage-gated potassium channel, KQT; KCNQ2(Kv7.2)/KCNQ3(Kv7.3) (Homo sapiens) (UniProt O43526+O43525); experiment: Agonist activity at human Kv7.2/Kv7.3 expressed in HEK293 cells assessed as drug concentration that doubles the conductance at voltage leading to 15% channel activation at holding potential of at -80 mV by whole cell patch clamp electrophysiology assay; assay type: cell-based
Procedure, shortened: (§1)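 High-throughput automated electrophysiology on an IonWorks Barracuda platform using HEK293 cells expressing the human channel. Ten-point concentration–response curves were run. EC2x is the agonist concentration that doubles conductance at the voltage giving 15% channel activation. Values come from 2–5 individual assay determinations and are given as mean ± SD. The reference agonist was run in 6–431 repeats.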

[2] = molecular target: Voltage-gated potassium channel KCNQ3/KCNQ5 (Homo sapiens) (UniProt O43525+Q9NR82); experiment: Agonist activity at human Kv7.3/Kv7.5 expressed in HEK293 cells assessed as drug concentration that doubles the conductance at voltage leading to 15% channel activation at holding potential of at -80 mV by whole cell patch clamp electrophysiology assay; assay type: cell-based; procedure, shortened: as §1
[3] = molecular target: T1, Potassium voltage-gated channel subfamily KQT member 4 (Homo sapiens) (UniProt P56696); experiment: Agonist activity at human Kv7.4 expressed in HEK293 cells assessed as drug concentration that doubles the conductance at voltage leading to 15% channel activation at holding potential of at -80 mV by whole cell patch clamp electrophysiology assay; assay type: cell-based; procedure, shortened: as §1
T1 sequence (whole entry): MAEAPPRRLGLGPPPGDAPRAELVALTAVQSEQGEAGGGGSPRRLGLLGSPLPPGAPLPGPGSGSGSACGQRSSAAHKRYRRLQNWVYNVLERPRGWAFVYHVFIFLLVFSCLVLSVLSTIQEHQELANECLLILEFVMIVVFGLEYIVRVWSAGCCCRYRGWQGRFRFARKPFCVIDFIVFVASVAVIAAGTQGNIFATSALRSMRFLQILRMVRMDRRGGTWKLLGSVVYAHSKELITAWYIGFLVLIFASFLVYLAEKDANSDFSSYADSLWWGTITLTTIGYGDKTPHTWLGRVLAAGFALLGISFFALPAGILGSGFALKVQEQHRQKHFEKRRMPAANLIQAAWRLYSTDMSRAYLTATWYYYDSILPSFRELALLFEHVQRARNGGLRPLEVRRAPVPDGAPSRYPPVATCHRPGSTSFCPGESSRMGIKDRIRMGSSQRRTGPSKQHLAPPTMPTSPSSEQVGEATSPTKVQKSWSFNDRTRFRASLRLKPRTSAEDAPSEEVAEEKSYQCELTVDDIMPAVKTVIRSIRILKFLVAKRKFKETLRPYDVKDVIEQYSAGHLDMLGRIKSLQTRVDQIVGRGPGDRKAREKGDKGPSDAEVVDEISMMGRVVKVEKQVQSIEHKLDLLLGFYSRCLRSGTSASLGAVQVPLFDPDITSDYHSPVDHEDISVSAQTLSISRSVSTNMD

[4] = molecular target: KCNQ4/KCNQ5 (Homo sapiens) (UniProt Q9NR82+P56696); experiment: Agonist activity at human Kv7.4/Kv7.5 expressed in HEK293 cells assessed as drug concentration that doubles the conductance at voltage leading to 15% channel activation at holding potential of at -80 mV by whole cell patch clamp electrophysiology assay; assay type: cell-based; procedure, shortened: as §1
Homo sapiens = organism: Homo sapiens; experiment: Selectivity index, ratio of EC2x for human Kv7.4/5 expressed in HEK293 cells to EC2x for EC2x for human Kv7.2/3 expressed in HEK293 cells; assay type: cell-based
Procedure, shortened: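 Selectivity index calculated as EC2x(Kv7.4/Kv7.5) divided by EC2x(Kv7.2/Kv7.3). Both EC2x values came from IonWorks Barracuda automated electrophysiology in HEK293 cells, using 10-point concentration curves and the doubled-conductance definition at 15% activation voltage.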

[5] = Half life in human liver microsomes; assay type: ADME, Microsome
Procedure, shortened: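 Stability was measured by incubation with pooled human liver microsomes. Half-life is reported in minutes.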

[6] = molecular target: Voltage-gated potassium channel, KQT; KCNQ2(Kv7.2)/KCNQ3(Kv7.3) (Homo sapiens, UniProt O43525+O43526); experiment: Agonist activity at human Kv7.2/Kv7.3 expressed in CHO cells at holding potential of at -85 mV by whole cell patch clamp electrophysiology assay; assay type: cell-based
Voltage-gated potassium channel, KQT; KCNQ2(Kv7.2)/KCNQ3(Kv7.3), sequence (O43526 whole entry): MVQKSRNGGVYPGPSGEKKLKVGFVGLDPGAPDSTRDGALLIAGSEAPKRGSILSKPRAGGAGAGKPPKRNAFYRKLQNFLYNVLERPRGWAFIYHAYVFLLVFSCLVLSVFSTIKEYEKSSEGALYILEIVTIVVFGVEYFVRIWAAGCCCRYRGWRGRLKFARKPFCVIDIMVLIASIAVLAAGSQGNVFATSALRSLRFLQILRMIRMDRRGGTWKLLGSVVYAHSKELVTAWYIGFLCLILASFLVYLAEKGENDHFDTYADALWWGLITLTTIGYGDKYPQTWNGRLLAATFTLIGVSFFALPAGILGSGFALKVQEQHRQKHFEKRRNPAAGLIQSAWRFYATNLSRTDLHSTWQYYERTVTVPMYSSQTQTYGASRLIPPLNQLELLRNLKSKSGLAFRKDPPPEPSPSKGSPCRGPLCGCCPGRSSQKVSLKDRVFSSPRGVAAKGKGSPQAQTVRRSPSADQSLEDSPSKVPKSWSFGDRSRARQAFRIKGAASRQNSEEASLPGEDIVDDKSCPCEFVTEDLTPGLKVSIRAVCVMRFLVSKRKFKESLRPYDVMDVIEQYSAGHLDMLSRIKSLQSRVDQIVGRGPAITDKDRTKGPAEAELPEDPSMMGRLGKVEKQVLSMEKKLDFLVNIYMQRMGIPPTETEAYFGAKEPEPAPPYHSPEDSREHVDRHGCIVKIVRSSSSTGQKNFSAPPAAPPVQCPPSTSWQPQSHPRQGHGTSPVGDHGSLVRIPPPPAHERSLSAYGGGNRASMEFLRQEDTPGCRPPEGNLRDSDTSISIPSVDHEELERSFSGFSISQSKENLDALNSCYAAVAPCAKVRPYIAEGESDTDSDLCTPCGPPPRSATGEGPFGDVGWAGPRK
Voltage-gated potassium channel, KQT; KCNQ2(Kv7.2)/KCNQ3(Kv7.3), sequence (O43525 whole entry): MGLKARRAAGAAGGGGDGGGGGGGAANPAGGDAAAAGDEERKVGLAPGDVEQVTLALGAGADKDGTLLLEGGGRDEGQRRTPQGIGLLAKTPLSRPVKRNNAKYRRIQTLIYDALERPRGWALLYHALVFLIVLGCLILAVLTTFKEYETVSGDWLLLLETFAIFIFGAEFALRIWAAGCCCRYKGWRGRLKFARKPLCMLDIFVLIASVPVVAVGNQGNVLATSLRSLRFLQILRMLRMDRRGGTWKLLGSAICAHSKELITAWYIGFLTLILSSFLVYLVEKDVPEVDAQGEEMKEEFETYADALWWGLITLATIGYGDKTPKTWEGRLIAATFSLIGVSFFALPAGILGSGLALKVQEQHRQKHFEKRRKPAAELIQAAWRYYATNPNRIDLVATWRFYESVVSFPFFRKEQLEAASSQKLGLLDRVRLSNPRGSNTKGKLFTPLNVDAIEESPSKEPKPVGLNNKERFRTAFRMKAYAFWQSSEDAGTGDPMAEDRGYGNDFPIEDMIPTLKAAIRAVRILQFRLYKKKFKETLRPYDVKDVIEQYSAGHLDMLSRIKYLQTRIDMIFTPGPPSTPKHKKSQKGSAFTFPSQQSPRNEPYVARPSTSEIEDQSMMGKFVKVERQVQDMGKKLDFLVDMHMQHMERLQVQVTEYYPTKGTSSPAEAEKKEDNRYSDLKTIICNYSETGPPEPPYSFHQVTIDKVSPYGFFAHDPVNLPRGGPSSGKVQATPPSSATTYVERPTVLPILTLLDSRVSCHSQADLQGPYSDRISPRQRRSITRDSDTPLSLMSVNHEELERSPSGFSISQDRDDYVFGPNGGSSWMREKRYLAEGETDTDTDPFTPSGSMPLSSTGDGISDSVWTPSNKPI

| SMILES | EC2 [1] [µM] | EC2 [2] [µM] | EC2 [3] [µM] | EC2 [4] [µM] | Selectivity Index (Homo sapiens) | half-life [5] [h] | EC50 [6] [nM] |
| --- | --- | --- | --- | --- | --- | --- | --- |
| CCOC(=O)Nc1ccc(NCc2ccc(C(F)(F)F)c(C#N)n2)c(F)c1N | 1.6 | 1.3 | 2.17 | 2.33 | 1.5 | – | – |
| Nc1c(NC(=O)OC2CC2)ccc(NCc2ccc(C(F)(F)F)cc2)c1F | 0.11 | 0.23 | 0.38 | 0.28 | 2.5 | – | – |
| CCOC(=O)Nc1ccc(NCc2ccc(C(F)(F)F)cc2)c(F)c1N | 0.26 | 0.29 | 0.1 | 0.09 | 0.3 | 5.73 | – |
| CCOC(=O)Nc1ccc(NCc2ccc(F)cc2)c(F)c1N | – | – | – | – | – | – | 600 |
| Nc1c(F)c(NCc2ncc(C(F)(F)F)cc2F)cc(F)c1NC(=O)OC1CC1 | 1 | > 10 | > 10 | > 10 | > 10 | – | – |
| CCOC(=O)Nc1ccc(NCc2cccc(C(F)(F)F)c2)c(F)c1N | 0.14 | 0.2 | 0.4 | 0.66 | 4.7 | – | – |
| Nc1c(NC(=O)OC2CC2)ccc(NCc2ccc(C(F)(F)F)cn2)c1F | 0.79 | 0.72 | 0.9 | 0.96 | 1.2 | – | – |
| CCOC(=O)Nc1ccc(NCc2ccc(C(F)(F)F)cc2F)c(F)c1N | 0.18 | 0.34 | 0.11 | 0.3 | 1.7 | – | – |
| CCOC(=O)Nc1ccc(NCc2ccc(C(F)(F)F)cn2)c(F)c1N | 0.66 | 0.79 | 0.85 | 0.59 | 0.9 | – | – |
| Nc1c(NC(=O)OC2CC2)ccc(NCc2ncc(C(F)(F)F)cc2F)c1F | 1.39 | > 10 | > 10 | > 10 | > 7 | – | – |
| Nc1c(NC(=O)OC2CC2)cc(F)c(NCc2ccc(C(F)(F)F)cc2F)c1F | 0.93 | > 10 | > 10 | > 10 | > 10 | 1.27 | – |
| CCOC(=O)Nc1ccc(NCc2cccc(S(F)(F)(F)(F)F)c2)c(F)c1N | 0.36 | 0.21 | 0.65 | 0.65 | 1.8 | – | – |
| Nc1c(NC(=O)OC2CC2)ccc(NCc2ccc(C(F)(F)F)cc2F)c1F | 0.59 | 0.47 | 0.21 | 0.35 | 0.6 | – | – |
| Nc1c(F)c(NCc2ccc(C(F)(F)F)cc2F)c(F)c(F)c1NC(=O)OC1CC1 | > 10 | > 10 | > 10 | > 10 | – | – | – |
| CCOC(=O)Nc1ccc(NCc2ccc(F)cc2)cc1N [EZOGABINE] | 0.33 | 0.34 | – | – | – | 16.2 | – |
| CCOC(=O)Nc1cc(C(F)(F)F)c(NCc2ccc(C(F)(F)F)cc2)c(F)c1N | > 10 | > 10 | > 10 | > 10 | – | – | – |
| Nc1c(NC(=O)OC2CC2)cc(F)c(NCc2ncc(C(F)(F)F)cc2F)c1F | > 10 | > 10 | > 10 | > 10 | – | – | – |
| CC(C)OC(=O)Nc1ccc(NCc2ccc(C(F)(F)F)cc2)c(F)c1N | 0.16 | 0.16 | 0.19 | 4.98 | 31 | 7.52 | – |
| CCOC(=O)Nc1cc(F)c(NCc2ccc(C(F)(F)F)cc2)cc1N | 1.26 | > 10 | 4.65 | > 10 | > 7 | – | – |
| CCOC(=O)Nc1ccc(NCc2ccc(C(F)(F)F)nc2)c(F)c1N | 0.61 | 0.69 | 0.95 | 1.27 | 2.1 | 6.77 | – |
| Nc1c(F)c(NCc2ccc(C(F)(F)F)cc2F)cc(F)c1NC(=O)OC1CC1 | 1.47 | > 10 | 0.55 | > 10 | > 7 | – | – |
| Nc1c(NC(=O)OC2CC2)ccc(NCc2ccc(C(F)(F)F)nc2)c1F | 0.71 | 0.69 | 1.13 | 1.36 | 1.9 | – | – |
| CCOC(=O)Nc1ccc(NCc2ccc(F)cc2)nc1N | 2 | 1.58 | 5.62 | 3.5 | 1.8 | – | – |
